Screening data from PubChem BioAssay.
MC4R ag barr – MC4R agonists recruiting beta-arrestin, primary screen, cell-based, luminescence, agonist arm of biased-ligand search | AID 540308, 2011 | Melanocortin receptor 4 (Homo sapiens), P32245 | 360,000 tested, 0.98% active | U2OS MC4R beta-arrestin complementation; percent of melanotan II response, DMSO zero | activation, % at 8.9 µM;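 active = activation above a per-plate cutoff, the mean activation of sample wells on that plate plus 3 SD, cut at about 8% in these data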
Bfl-1 A1 inh – caspase 3/7 activation in MEF A1-2A-BIM cells, primary screen, A1 inhibitor project, cell-based, luminescence, HTS; Caspase-Glo 3/7 luminescence, 3 h; percent of clofoctol response, vehicle zero; caspase activation, % (test concentration not listed); 330,000 tested, 0.066% active; AID 2462, 2010;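 active = over half of replicate activation scores above 10%, or exactly half above 10 with the replicate mean above 10; inconclusive = replicate mean below 10 yet half the replicates above 10; inactive = over half of replicates below 10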
TbMetRS inhib – T. brucei MetRS inhibitors, primary screen, biochemical, luminescence; purified T. brucei MetRS, ATP depletion, Kinase-Glo luminescence; inhibition, % at 11.9 µM; 360,000 tested, 0.4% active; AID 624268, 2012;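 active = inhibition above a per-plate cutoff of the control wells' mean inhibition plus 3 SD, cut at about 5.5% in these data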;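 note: 0% = DMSO wells median and 100% = median of wells with control inhibitor compound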
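Material: parasite MetRS enzyme / Replication: singlicate, one well per compound / Signal: luminescence of leftover ATP / Schedule: 2 h aminoacylation at 25 °C after 15 min preincubation / Medium: HEPES-MgCl2-KCl buffer plus DTT, spermine, BSA, pyrophosphatase / Doses: 11.9 µM single point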
NLRP3 yeast inh – NALP3 inflammasome inhibitors in reconstituted yeast, primary screen, luminescence, uHTS | Yeast reconstituted NLRP3/ASC/caspase-1, beta-gal luminescence, 24 h | inhibition, % at 10 µM | 330,000 tested, 0.39% active;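 active = inhibition of 50% or more; inactive = inhibition below 50%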;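 note: plate controls were induced DMSO wells for no effect and uninduced yeast grown without galactose for full effect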
NALP1 inh – NALP1 inflammasome inhibitors in reconstituted yeast, colorimetric, S. cerevisiae, triplicate retest. S. cerevisiae NALP1/ASC/caspase-1 growth, X-gal OD620, 72 h. inhibition, % at 10 µM. 280,000 tested, 0.61% active. AID 2071, 2009; in the data active = inhibition mostly above about 24%, no sharp cut-off; inactive = mostly below about 32%
MC4R antag cAMP – MC4R antagonists of cAMP signaling, primary screen, cell-based, TR-FRET, antagonist arm of biased-ligand search; MC4R-expressing cells, MTII-stimulated cAMP, LANCE TR-FRET; 360,000 tested, 0.48% active; inhibition, % at 6.5 µM; Melanocortin receptor 4 (Homo sapiens), P32245;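 active = inhibition above its plate's cutoff, the mean of tested wells on that plate plus 3 SD, cut at about 29% in these data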;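 note: 0% = Melanotan II alone and 100% = Melanotan II plus saturating MCL0020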
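System: U2OS-MC4R stable cell line; Technique: Eu-cAMP/anti-cAMP TR-FRET, emission 671 nm; Repeats: single well per compound; Also added: Melanotan II; Dosing: one concentration, 6.5 µM nominal; Schedule: 30-min compound, 1-h challenge, 1-h detection, room temperature.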
MC4R barr ag – MC4R beta-arrestin agonists, retest, confirmation, cell-based, luminescence, U2OS. shares compounds with MC4R ag barr. U2OS MC4R beta-arrestin recruitment; scaled DMSO 0%, Melanotan II 100%. activation, % at 8.9 µM. 2,400 tested, 31% active;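 active = mean activation across replicates above the hit cutoff set in the earlier primary screen, cut at about 8% in these data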
MOR-DOR barr ag – agonists of MOR-DOR heterodimerization, counter-screen for MC4R biased agonist project, cell-based, luminescence; shares compounds with MC4R ag barr; activation, % at 9.2 µM; AID 602194, 2012; U2OS PathHunter beta-arrestin, beta-gal luminescence; percent of deltorphin B response, DMSO zero; 2,400 tested, 5.8% active;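 active = mean activation across replicates exceeds the hit threshold derived in the earlier primary screen, cut at about 18% in these data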;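 note: 100% = deltorphin B at 0.9 µM final and 0% = DMSO alone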
Target sequence (P35372 whole entry, looked up): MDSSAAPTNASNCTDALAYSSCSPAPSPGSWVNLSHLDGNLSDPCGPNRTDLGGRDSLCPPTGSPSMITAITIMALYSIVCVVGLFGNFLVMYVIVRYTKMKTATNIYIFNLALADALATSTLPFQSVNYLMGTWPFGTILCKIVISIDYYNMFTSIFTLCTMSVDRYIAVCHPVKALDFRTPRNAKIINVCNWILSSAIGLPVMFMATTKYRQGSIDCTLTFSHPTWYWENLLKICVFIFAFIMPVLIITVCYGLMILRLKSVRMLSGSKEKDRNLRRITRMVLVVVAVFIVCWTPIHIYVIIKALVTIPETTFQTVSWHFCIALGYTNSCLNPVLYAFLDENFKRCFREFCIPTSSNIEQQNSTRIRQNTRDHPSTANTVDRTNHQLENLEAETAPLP
Target sequence (P41143 whole entry, looked up): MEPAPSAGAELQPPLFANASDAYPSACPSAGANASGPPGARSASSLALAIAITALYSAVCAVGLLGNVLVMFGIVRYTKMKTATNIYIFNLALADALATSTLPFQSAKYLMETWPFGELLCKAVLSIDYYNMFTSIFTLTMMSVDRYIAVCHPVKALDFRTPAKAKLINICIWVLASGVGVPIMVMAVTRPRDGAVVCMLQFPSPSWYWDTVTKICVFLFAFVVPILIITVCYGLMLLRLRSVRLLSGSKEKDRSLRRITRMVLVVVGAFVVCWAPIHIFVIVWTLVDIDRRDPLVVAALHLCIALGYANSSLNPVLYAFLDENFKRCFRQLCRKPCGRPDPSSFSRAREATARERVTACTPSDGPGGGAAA
Active calls of the source: *; ? = inconclusive; / = no result given. A selection: hits, their analogues and other compounds. The true share with any hit is near 2.5%.

SMILES | MC4R ag barr | Bfl-1 A1 inh | TbMetRS inhib | NLRP3 yeast inh | NALP1 inh | MC4R antag cAMP | MC4R barr ag | MOR-DOR barr ag
C[C@@H]1C=C(C(=O)NCc2nc3ccccc3[nH]2)O[C@H](OCCCCO)C1 | -1 | 0 | 4 | -5 | / | -4 | / | /
Cc1cc(C)n(/N=C/c2cccs2)c(=O)c1C#N | -2 | 0 | -1 | 2 | 29 | -4 | / | /
Clc1ccc(Cn2cc(/C=N/n3cnnc3)c3ccccc32)c(Cl)c1 | 16* | 0 | -1 | 13 | 44 | 14 | 11* | 8
CC(CCc1ccc(O)cc1)NCCC(c1ccccc1)c1ccccc1 (stereo not drawn) | 2 | 1 | -1 | 26 | 22 | -6 | / | /
C=CCNC(=O)/C(C#N)=C/c1c(C)nn(-c2ccccc2)c1Cl | -1 | 1 | 0 | 34 | 62 | -3 | / | /
COc1ccc(C)cc1NC(=O)COC(=O)c1ccc2c(c1)OCCO2 | 10* | -1 | 0 | 7 | / | 1 | -2 | 17
CC(/C=C1\SC(=S)N(NC(=O)c2cccc(O)c2)C1=O)=C\c1ccccc1 | 9.8* | 1 | 1 | 9 | 6 | 10 | 2 | 5
N#C/C(=C\c1ccc[nH]1)C(=O)Nc1ccccc1Cl | 12* | -5 | 0 | 13 | 8 | 11 | 0 | 14
OC(COc1ccc(F)cc1Cl)CN1CCC(Cc2ccccc2)CC1 (stereo not drawn) | 11* | 0 | 1 | 47 | 42* | 3 | 9.3* | 11
CCOc1ccc(Br)cc1S(=O)(=O)Nc1ccc(C(=O)Nc2ccc(C)cc2)cc1 | 10* | 1 | 0 | -1 | 26 | 6 | -2 | 5
Oc1ccccc1-c1nc(NCc2ccco2)c2ccccc2n1 | 13* | 0 | -2 | 5 | 22 | -5 | 6 | 3
CC(=O)C[C@@H](O)CC(=O)[C@@H]1OC(=O)CCCCCCCc2ccccc21 | -2 | 1 | 0 | 20 | / | 9 | / | /
CO/N=C(/CS(=O)Cc1ccc(Cl)cc1)c1ccc(Cl)cc1 (stereo not drawn) | 14* | 0 | 1 | 25 | 34 | 11 | 0 | 6
Cc1cc(N2CCN(c3nc(-c4ccc([N+](=O)[O-])cc4)cs3)CC2)c2ccccc2n1 | 19* | 1 | -1 | 8 | 25 | 12 | 11* | 7
O=C(CCNC(=O)C1CCN(S(=O)(=O)c2ccc(F)cc2)CC1)NCc1cccc(Cl)c1 | -1 | -1 | 0 | 13 | -9 | 5 | / | /
CC(C)C[C@H]1CN(CCCC[C@@H]2CNC(=O)C(=O)N2Cc2ccccc2)C(=O)C(=O)N1CC1CCCCC1 | / | / | -1 | / | / | / | / | /
Cc1nn(CC(=O)NCc2cccc3ccccc23)c(=O)c2ccccc12 | 19* | 0 | -1 | 6 | 16 | -4 | 4 | 4
COc1ccc(N2CC(NS(=O)(=O)c3ccc(F)cc3)CC2=O)cc1 (stereo not drawn) | -2 | 1 | 0 | 9 | / | 13 | / | /
O=C(CCN1C(=O)/C(=C/c2ccccc2)SC1=S)N[C@@H](CO)Cc1ccccc1 | 19* | -2 | 0 | 10 | -2 | 6 | -2 | 4
CCCc1ccc(C(=O)Cn2nc(C(=O)O)c3ccccc3c2=O)cc1 | 10* | 0 | 0 | -6 | 11 | 6 | 4 | 5
CCOc1cc(/C=C2/C(=N)N3OC(C)=CC3=NC2=O)ccc1OCCOc1ccccc1 | 14* | 0 | -1 | 6 | -10 | -2 | 9.2* | 10
O=C(Nc1ccc(F)cc1)Nc1sccc1-c1nc2ccccc2s1 | 25* | 1 | 0 | 10 | / | 3 | 10* | 3
O=C(c1cccs1)N1N=C(c2ccccc2)CC1c1ccccc1O (stereo not drawn) | 13* | 0 | -1 | 5 | -1 | -3 | 8 | 5
N#Cc1c(-c2ccco2)cc(C2CC2)nc1SCC(=O)c1ccccc1 | 18* | 0 | 0 | 18 | -20 | 1 | 8 | 4
O=C(Nc1ccc(Oc2ccccc2)cc1)C1CCCN(c2ncccn2)C1 (stereo not drawn) | 9.9* | 0 | 0 | 13 | 30 | 4 | 0 | 3
SMILES | MC4R ag barr | Bfl-1 A1 inh | TbMetRS inhib | NLRP3 yeast inh | NALP1 inh | MC4R antag cAMP | MC4R barr ag | MOR-DOR barr ag
OCCCNc1ncnc2c1ncn2[C@H]1CN(Cc2ccco2)C[C@@H](CO)O1 | 1 | / | 0 | / | / | 3 | / | /
CC(=O)Nc1cc(-c2ccoc2)cn2c(-c3ccccc3)cnc12 | 11* | / | 0 | / | / | 12 | 15* | 3
Cc1ccc(C(=O)NCC(=O)N2CCN(c3cccc(Cl)c3)CC2)s1 | 0 | -1 | -1 | 21 | / | -1 | / | /
CC(=O)c1ccc(N(CC(=O)NC2CCCC2)C(=O)CNC(=O)c2cccs2)cc1 | -1 | 0 | 0 | 11 | -5 | 8 | / | /
Cc1ccc(NC(=O)c2cc(-c3ccco3)on2)cc1C | 0 | -3 | 0 | 30 | 10 | 13 | / | /
Cc1ccc(S(=O)(=O)N2CCN(C(=O)COC(=O)CCOc3ccc(C(C)(C)C)cc3)CC2)cc1 | -1 | 0 | 0 | 12 | / | 15 | / | /
COc1cccc(/C=N/NC(=O)c2cc(-c3ccccn3)nc3ccccc23)c1O | -1 | 0 | 0 | 2 | / | 2 | / | /
COc1ccccc1-c1cc(NC(C)=O)c2ncc(-c3cccc(C(F)(F)F)c3)n2c1 | 25* | / | 0 | / | / | 10 | 22* | 4
Cc1ccc2nc(NC(=O)CCNS(=O)(=O)c3cccs3)sc2c1 | 0 | 0 | -1 | -5 | 22 | 3 | / | /
O=C(COC(=O)c1ccc(F)cc1F)Nc1cccc(S(=O)(=O)N2CCOCC2)c1 | -3 | / | 0 | 3 | / | 4 | / | /
COc1cccc(C2(c3cccc(OC)c3)CC2C(=O)Nc2cccc3ccccc23)c1 (stereo not drawn) | 9.6* | 1 | 1 | -4 | 16 | 10 | 1 | 4
CC(C)C(NS(=O)(=O)c1ccc2c(c1)C(C)(C)C(=O)N2C)C(=O)NCc1ccccc1Cl (stereo not drawn) | -2 | 0 | 0 | 1 | 21 | -1 | / | /
CN1CCN(c2ccc(NC(=O)c3ccc(-c4cccc([N+](=O)[O-])c4)o3)cc2)CC1 | -2 | 2 | 0 | 2 | 31 | -6 | / | /
CCNS(=O)(=O)c1ccc(CCC(=O)NCc2ccccn2)cc1 | -1 | ? | 0 | 18 | 20 | -6 | / | /
